Data taken from ChEMBL document CHEMBL1131614, “Novel calcium antagonists with both calcium overload inhibition and antioxidant activity. 1. 2-(3, 5-di-tert-butyl-4-hydroxyphenyl)-3-(aminopropyl)thiazolidinones” (J Med Chem, 1998).
Values joined by “and” are separate entries in the source; they are usually repeats but may differ in a detail not shown here. Identical values can stand only once.

Experiments:
[1] = target: Voltage-dependent L-type calcium channel subunit alpha-1C (Rattus norvegicus, UniProt P22002); experiment: In vitro inhibition of K+ induced contractions of the isolated rat aorta.; assay type: functional, tissue-based
Chain of Voltage-dependent L-type calcium channel subunit alpha-1C (P22002 whole entry): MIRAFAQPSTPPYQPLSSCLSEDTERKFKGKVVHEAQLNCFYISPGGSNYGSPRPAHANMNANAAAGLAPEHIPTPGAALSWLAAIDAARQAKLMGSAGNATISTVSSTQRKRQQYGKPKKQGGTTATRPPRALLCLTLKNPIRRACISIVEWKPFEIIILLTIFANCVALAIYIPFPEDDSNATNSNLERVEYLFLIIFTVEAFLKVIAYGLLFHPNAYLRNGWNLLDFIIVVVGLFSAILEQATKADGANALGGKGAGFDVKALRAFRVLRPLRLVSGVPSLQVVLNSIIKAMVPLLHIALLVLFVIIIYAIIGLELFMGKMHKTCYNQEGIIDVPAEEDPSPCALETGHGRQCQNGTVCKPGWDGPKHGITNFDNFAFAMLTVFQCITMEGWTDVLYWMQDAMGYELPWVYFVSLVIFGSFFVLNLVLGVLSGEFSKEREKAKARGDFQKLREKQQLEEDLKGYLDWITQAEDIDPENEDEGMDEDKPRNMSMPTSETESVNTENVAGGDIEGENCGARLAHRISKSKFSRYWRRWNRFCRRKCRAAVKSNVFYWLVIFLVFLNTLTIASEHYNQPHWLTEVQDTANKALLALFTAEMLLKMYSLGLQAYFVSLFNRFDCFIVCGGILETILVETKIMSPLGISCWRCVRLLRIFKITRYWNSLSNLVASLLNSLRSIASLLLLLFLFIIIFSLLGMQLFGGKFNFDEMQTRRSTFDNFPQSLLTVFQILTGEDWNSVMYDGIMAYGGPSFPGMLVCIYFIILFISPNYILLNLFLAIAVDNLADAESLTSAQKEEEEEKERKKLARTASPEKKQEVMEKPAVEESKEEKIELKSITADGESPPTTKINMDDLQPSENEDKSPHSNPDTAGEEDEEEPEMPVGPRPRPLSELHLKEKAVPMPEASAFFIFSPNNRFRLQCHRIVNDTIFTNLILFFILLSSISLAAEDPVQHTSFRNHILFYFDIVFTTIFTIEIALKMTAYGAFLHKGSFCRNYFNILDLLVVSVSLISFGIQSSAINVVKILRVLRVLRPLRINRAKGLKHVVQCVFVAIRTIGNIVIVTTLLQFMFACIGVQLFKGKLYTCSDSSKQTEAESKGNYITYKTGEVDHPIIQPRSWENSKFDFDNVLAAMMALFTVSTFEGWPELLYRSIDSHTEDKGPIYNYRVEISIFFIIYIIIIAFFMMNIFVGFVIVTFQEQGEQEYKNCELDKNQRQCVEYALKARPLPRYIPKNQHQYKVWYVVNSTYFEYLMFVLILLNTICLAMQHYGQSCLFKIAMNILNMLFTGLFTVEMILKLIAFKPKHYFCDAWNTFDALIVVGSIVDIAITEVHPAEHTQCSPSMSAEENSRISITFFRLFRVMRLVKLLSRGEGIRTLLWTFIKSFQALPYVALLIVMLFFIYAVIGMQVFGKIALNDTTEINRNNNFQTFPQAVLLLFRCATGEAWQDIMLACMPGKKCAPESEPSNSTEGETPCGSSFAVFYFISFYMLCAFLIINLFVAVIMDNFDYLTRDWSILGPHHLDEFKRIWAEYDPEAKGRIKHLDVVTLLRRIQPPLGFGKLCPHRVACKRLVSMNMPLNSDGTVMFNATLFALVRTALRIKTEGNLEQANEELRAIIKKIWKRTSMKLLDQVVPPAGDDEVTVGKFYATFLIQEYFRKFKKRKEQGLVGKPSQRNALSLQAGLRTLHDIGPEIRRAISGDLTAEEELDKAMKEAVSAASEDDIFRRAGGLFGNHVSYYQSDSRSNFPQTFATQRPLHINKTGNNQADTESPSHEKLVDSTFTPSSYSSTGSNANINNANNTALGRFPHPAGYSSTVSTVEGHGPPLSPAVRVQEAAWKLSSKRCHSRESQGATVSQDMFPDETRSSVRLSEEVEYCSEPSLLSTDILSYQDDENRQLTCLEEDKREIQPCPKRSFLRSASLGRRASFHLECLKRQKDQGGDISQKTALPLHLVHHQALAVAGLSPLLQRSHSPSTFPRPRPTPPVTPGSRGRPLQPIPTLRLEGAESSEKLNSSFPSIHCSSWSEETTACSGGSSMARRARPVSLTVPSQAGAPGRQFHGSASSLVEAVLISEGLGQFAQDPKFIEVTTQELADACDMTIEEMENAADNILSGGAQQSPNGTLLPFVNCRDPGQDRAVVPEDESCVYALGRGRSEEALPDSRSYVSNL

[2] = target: T1, Seed linoleate 13S-lipoxygenase-1 (Glycine max) (UniProt P08170); experiment: In vitro inhibition of rabbit LDL oxidation by soybean lipoxygenase at 0.5 uM; assay type: functional
T1 sequence (whole entry): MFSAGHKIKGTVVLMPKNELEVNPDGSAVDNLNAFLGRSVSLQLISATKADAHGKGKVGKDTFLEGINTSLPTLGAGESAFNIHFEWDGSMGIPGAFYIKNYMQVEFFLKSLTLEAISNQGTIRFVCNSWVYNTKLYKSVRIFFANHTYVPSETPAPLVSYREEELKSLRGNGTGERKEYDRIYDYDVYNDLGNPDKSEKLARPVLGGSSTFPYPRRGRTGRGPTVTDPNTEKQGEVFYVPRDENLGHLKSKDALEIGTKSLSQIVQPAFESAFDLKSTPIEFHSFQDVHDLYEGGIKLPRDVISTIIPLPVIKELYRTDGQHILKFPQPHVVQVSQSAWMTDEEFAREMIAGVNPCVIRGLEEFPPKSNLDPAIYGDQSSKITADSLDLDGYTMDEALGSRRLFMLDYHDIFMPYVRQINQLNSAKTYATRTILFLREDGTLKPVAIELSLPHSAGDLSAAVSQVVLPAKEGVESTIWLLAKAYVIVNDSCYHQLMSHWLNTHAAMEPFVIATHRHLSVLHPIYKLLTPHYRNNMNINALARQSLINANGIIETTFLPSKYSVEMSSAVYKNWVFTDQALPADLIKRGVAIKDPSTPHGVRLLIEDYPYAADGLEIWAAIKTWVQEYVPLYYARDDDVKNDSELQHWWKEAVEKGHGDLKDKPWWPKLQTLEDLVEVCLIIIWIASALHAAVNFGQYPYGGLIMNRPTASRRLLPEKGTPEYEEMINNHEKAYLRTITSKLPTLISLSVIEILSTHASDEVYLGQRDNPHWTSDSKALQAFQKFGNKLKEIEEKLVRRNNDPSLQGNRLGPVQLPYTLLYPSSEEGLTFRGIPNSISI
Outline: (§1)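 Compound added to rabbit LDL (Havel method), then soybean lipoxygenase type-IS at 40 μg/mL final. Incubated 24 h at 37 °C in a CO2 incubator. Oxidized LDL separated by gel-permeation chromatography, and fluorescence of the LDL fraction read at ex 360/em 430 nm. Expressed as percent of control.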

[3] = target: T1, Seed linoleate 13S-lipoxygenase-1 (Glycine max); experiment: In vitro inhibition of rabbit LDL oxidation by soybean lipoxygenase at 5 uM; assay type: functional; outline: as §1
[4] = species: Rattus norvegicus; experiment: In vitro inhibition of veratridine induced rat myocardiac cell death.; assay type: functional
[5] = target: T1, Seed linoleate 13S-lipoxygenase-1 (Glycine max); experiment: In vitro inhibition of rabbit LDL oxidation by soybean lipoxygenase.; assay type: functional; parameters: scale not given: the % may be the effect or the level left; outline: as §1

| IC50 [1] | SMILES | IC>80 [4] | also measured |
| --- | --- | --- | --- |
| 600 nM | CN(CCCN1C(=O)CSC1c1cc(C(C)(C)C)c(O)c(C(C)(C)C)c1)Cc1ccccc1 (centres undefined) | – | – |
| 430 nM | CN(CCCN1C(=O)CSC1c1cc(C(C)(C)C)c(O)c(C(C)(C)C)c1)CC(O)COc1ccc2c(c1)OCO2 (centres undefined) | – | – |
| 250 nM | CN(CCCN1C(=O)CSC1c1cc(C(C)(C)C)c(O)c(C(C)(C)C)c1)Cc1ccc2c(c1)OCO2 (centres undefined) | – | – |
| 1500 nM | CN(C)CCCN1C(=O)CSC1c1cc(C(C)(C)C)c(O)c(C(C)(C)C)c1 (centres undefined) | – | – |
| – | Cc1c(C)c2c(c(C)c1O)CC[C@@](C)(CCC[C@H](C)CCC[C@H](C)CCCC(C)C)O2 | – | LDL oxidation, % of control [2]: 60.2%; LDL oxidation remaining (% of control) [3]: 13.2% |
| 420 nM | CN(CCCN1C(=O)CSC1c1cc(C(C)(C)C)c(O)c(C(C)(C)C)c1)CC(O)COc1ccccc1 (centres undefined) | – | – |
| 230 nM | COc1ccc(OCCN(C)CCCN2C(=O)CSC2c2cc(C(C)(C)C)c(O)c(C(C)(C)C)c2)cc1 (centres undefined) | – | – |
| 4400 nM | CC(C)(C)c1cc(C2SCC(=O)N2CCCN)cc(C(C)(C)C)c1O (centres undefined) | – | – |
| – | COc1ccc([C@@H]2Sc3ccccc3N(CCN(C)C)C(=O)[C@@H]2OC(C)=O)cc1 [DILTIAZEM] | >10 µM | LDL oxidation, % of control [2]: 109%; LDL oxidation remaining (% of control) [3]: 111% |
| 2400 nM | CNCCCN1C(=O)CSC1c1cc(C(C)(C)C)c(O)c(C(C)(C)C)c1 (centres undefined) | – | – |
| – | COc1ccc(CN(C)CCCN2C(=O)CSC2c2cc(C(C)(C)C)c(O)c(C(C)(C)C)c2)cc1OC (centres undefined) | 1 µM | – |
| 300 nM | COc1cc(OCCN(C)CCCN2C(=O)CSC2c2cc(C(C)(C)C)c(O)c(C(C)(C)C)c2)cc(OC)c1OC (centres undefined) | – | – |
| 1700 nM | CN(C)CCN(C)CCCN1C(=O)CSC1c1cc(C(C)(C)C)c(O)c(C(C)(C)C)c1 (centres undefined) | – | – |
| 1200 nM | CN(CCCN1C(=O)CSC1c1cc(C(C)(C)C)c(O)c(C(C)(C)C)c1)CC1CC1 (centres undefined) | – | – |
| – | Cc1cc(C(C)(C)C)c(O)c(C(C)(C)C)c1 | – | Control [5]: 19.7% and 0.9% |
| 840 nM | CCOCCN(C)CCCN1C(=O)CSC1c1cc(C(C)(C)C)c(O)c(C(C)(C)C)c1 (centres undefined) | – | – |

| SMILES | IC50 [1] | IC>80 [4] | also measured |
| --- | --- | --- | --- |
| COc1ccc(CCN(C)CCCN2C(=O)CSC2c2cc(C(C)(C)C)c(O)c(C(C)(C)C)c2)cc1OC (centres undefined) | 93 nM | 1 µM | LDL oxidation, % of control [2]: 8.7%; LDL oxidation remaining (% of control) [3]: 0.6% |
| CN(c1nc2ccccc2s1)C1CCN(CCCN2C(=O)CSC2c2cc(C(C)(C)C)c(O)c(C(C)(C)C)c2)CC1 (centres undefined) | 230 nM | 1 µM | LDL oxidation, % of control [2]: 25.8%; LDL oxidation remaining (% of control) [3]: 4.9% |
| CN(c1nc2ccccc2s1)C1CCN(CCCCOc2ccc(F)cc2)CC1 | 760 nM | 0.032 µM | – |
| COc1cc2c(cc1OC)CN(CCCN1C(=O)CSC1c1cc(C(C)(C)C)c(O)c(C(C)(C)C)c1)CC2 (centres undefined) | 200 nM | 1 µM | – |
| CN(CCCN1C(=O)CSC1c1cc(C(C)(C)C)c(O)c(C(C)(C)C)c1)CCOc1ccc2c(c1)OCO2 (centres undefined) | 62 nM | 0.32 µM | LDL oxidation, % of control [2]: 12.9%; LDL oxidation remaining (% of control) [3]: 3% |
| CC(C)(C)c1cc(C2SCC(=O)N2CCCN2CCC(Cc3ccccc3)CC2)cc(C(C)(C)C)c1O (centres undefined) | 210 nM | 0.32 µM | – |
| COc1ccc(OCCN(C)CCCN2C(=O)CSC2c2cc(C(C)(C)C)c(O)c(C(C)(C)C)c2)cc1OC (centres undefined) | 180 nM | 1 µM | – |
